# T cruzi inh: inhibitors of intracellular T. cruzi growth, primary screen, luminescence, NIH3T3 host cells; AID 1885, 2009; inhibition, % (no concentration beside the values); 300,000 tested, 1.4% active; T. cruzi beta-gal in NIH3T3, 90 h;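 active means mean inhibition across valid replicates above about 55%, limit read from the data; inconclusive means mean below that limit but half or more replicates reach it; inactive means mean below it, under half of replicates reach it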;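 further: signal also drops with host cell toxicity which is not excluded here; 0% = plate median of DMSO wells and 100% = zero luminescence signal; higher percent means less beta-gal luminescence so fewer parasites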
#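 Material: NIH/3T3 host cells with β-galactosidase reporter T. cruzi; Input: 5,000 host fibroblasts per well; Medium: DMEM, 2% fetal bovine serum; Compound: 50 nL DMSO compound solution per well; Schedule: 3 h host attachment, then at least 90 h co-culture; Detection: luminescent β-galactosidase signal after 60 min lysis.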
# Calb FLC: C. albicans growth inhibition with fluconazole, primary screen, CaCi-2 strain, Alamar Blue fluorescence; C. albicans CaCi-2 + fluconazole, 48 h; growth inhibition, % (concentration not given with the values); 300,000 tested, 0.57% active;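 active means growth inhibition above about 58% in most replicates, limit read from the data, passing the limit was not always enough; inconclusive means exactly half the replicates above a set limit; inactive means most replicates below a set limit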;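 further: all wells also contain fluconazole at 8 µg/ml as a sub-toxic cotreatment; 0% = median of DMSO wells and 100% = median of geldanamycin control wells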
# NALP1 inh: NALP1 inflammasome inhibitors in reconstituted yeast, colorimetric, S. cerevisiae, triplicate retest | inhibition, % at 10 µM | S. cerevisiae NALP1/ASC/caspase-1 growth, X-gal OD620, 72 h | 280,000 tested, 0.61% active | AID 2071, 2009; in the data active means inhibition mostly above about 24%, no sharp cut-off; inactive means mostly below about 32%
# NALP3 yeast inh: NALP3 inflammasome inhibitors in reconstituted yeast, primary screen, luminescence, uHTS | inhibition, % at 10 µM | AID 2825, 2010 | Yeast reconstituted NLRP3/ASC/caspase-1, beta-gal luminescence, 24 h | 330,000 tested, 0.39% active;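 active means inhibition of 50% or more; inactive means inhibition below 50%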;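 further: plate controls were induced DMSO wells for no effect and uninduced yeast grown without galactose for full effect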
# Lmaj promast: Leishmania major promastigote growth inhibition, primary screen; Leishmania major promastigotes, resazurin fluorescence viability; inhibition, % at 10 µM; 200,000 tested, 9% active; in the data active means inhibition above about 50%;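 further: promastigotes grown with compound for 44 hours at 28 °C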
# PolyA inh: polyadenylation inhibitors in yeast reporter cells, primary screen, luminescence, S. cerevisiae; S. cerevisiae SKY197-pL101 polyadenylation reporter, beta-gal luminescence; efflux-impaired pdr1/pdr3 knockout yeast; score 100 = 6 SD above DMSO; AID 1875, 2009; 300,000 tested, 0.02% active; activity score, % at 12 µM;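 active means lowest replicate activity score at least 50, where 100 means six control SD above control mean; inconclusive means lowest score under 50 but half or more replicates reach 50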;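 further: yeast exposed to compound for 9 h at 30 °C; higher score means more reporter readthrough which indicates perturbed polyadenylation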
# * hit, by the source's call; ? = inconclusive; / = no result given. The sample as a whole holds a higher share of hits than the screen did.
SMILES,T cruzi inh,Calb FLC,NALP1 inh,NALP3 yeast inh,Lmaj promast,PolyA inh
Cc1[nH]c(=O)c(C#N)c(C)c1CCC(=O)NCc1cccc(C(F)(F)F)c1,-25.1,1.5,24.5,21.7,/,1.2
COc1ccc(CN2CCC(=O)N(CCO)CC2)cc1OC,-33.5,-1.1,25.4,13.7,/,-8.5
CCc1nnc(NC(=O)c2ccc(Br)c(S(=O)(=O)N3CCOCC3)c2)s1,-22.5,0.3,13.6,-5.1,/,23.6
COc1ccc(C/C(N)=N/OC(=O)c2cccc([N+](=O)[O-])c2)cc1,9.0,1.9,25.8,2.9,62.6*,12.8
COc1cc(NS(=O)(=O)c2cc(C)ccc2OC)c(OC)cc1Cl,4.8,-4.2,-6.9,5.1,99.1*,-2.2
O=C(NCCCN1CCCC1=O)c1c(O)nc2ccccn2c1=O,5.6,5.5,9.1,-5.9,/,4.5
c1ccc(OCCCCN2CCOCC2)cc1,12.7,-23.3,5.0,16.3,78.7*,22.2
CCOC(=O)Cc1csc(NC(=O)c2ccc3ncsc3c2)n1,-5.9,116.3*,8.7,20.7,/,-7.5
COc1ccc(N=C2SC(CC(=O)Nc3ccccc3)C(=O)N2Cc2ccccn2)cc1 (configuration not stated),1.7,-12.5,18.4,11.3,38.4,-3.7
NC(=O)CSc1oc(-c2ccco2)nc1S(=O)(=O)c1ccccc1,-6.8,11.3,11.7,21.3,/,-2.7
O=C(COC(=O)CCc1nc2ccccc2c(=O)[nH]1)Nc1c(Cl)cccc1C(F)(F)F,-6.7,4.1,/,16.6,/,-3.9
O=[N+]([O-])c1ccccc1/C=C/CN1CCCCC1CO (configuration not stated),-8.9,-7.0,7.9,10.9,/,6.6
CC(C)N1CCc2c(sc(NC(=O)c3ccc(S(=O)(=O)N4CCOCC4)cc3)c2C#N)C1,3.8,-0.6,/,11.7,-7.2,-0.5
O=C1CCCC(=O)N1c1ccc(N2CCN(c3ccc([N+](=O)[O-])cc3)CC2)c([N+](=O)[O-])c1,-1.3,0.6,32.1,13.1,-5.0,-0.8
CC(C)CCNC(=O)c1cc(S(=O)(=O)N2CCc3ccccc32)cn1C,21.8,-1.6,4.0,-10.6,/,9.5
O=C(CCSc1nc(-c2ccco2)cc(C(F)(F)F)n1)N1CCCc2ccccc21,7.2,-0.2,17.1,6.0,76.3*,2.0
CC(=O)c1ccc(OCCCC(=O)Nc2cccc(S(=O)(=O)N3CCCCC3)c2)cc1,/,/,/,8.9,/,/
CCC(=O)N1CCN(c2nc(-c3ccccc3)c3c(c2C#N)CCCC3)CC1,25.6,-2.3,7.2,14.0,76.0*,-7.3
O=C(CNS(=O)(=O)c1ccccc1)NNC(=O)C(Cl)Cl,-1.0,-3.0,-1.9,23.9,-5.6,-5.3
Cn1c(/C(C#N)=C/c2cccc(O)c2)nc2ccccc21,-27.0,19.5,40.7*,10.8,89.2*,-1.5
COc1ccccc1/C=C/C(=O)OCc1nc2ccccc2c(=O)[nH]1,-15.3,-0.8,15.8*,18.8,3.1,-8.2
Cc1cc2[nH]c(=O)c(=O)[nH]c2cc1S(=O)(=O)N1CCN(c2ccccc2F)CC1,-21.7,81.0*,-2.2,16.0,/,12.1
CC(C)(CN1CCN(C(c2ccccc2)c2ccccc2)CC1)NS(=O)(=O)c1ccccc1,62.3*,-1.4,/,-1.8,/,-7.6
Cc1ccn(S(=O)(=O)c2ccc(C(C)(C)C)cc2)n1,3.2,-10.6,18.2,5.2,71.2*,-11.4
O=C(Cc1ccc([N+](=O)[O-])cc1)Nc1cc(C(F)(F)F)cc(C(F)(F)F)c1,70.4*,-2.7,19.8,20.8,/,-17.4
SMILES,T cruzi inh,Calb FLC,NALP1 inh,NALP3 yeast inh,Lmaj promast,PolyA inh
CCOC(=O)C1CCN(Cc2ccc(C(=O)OC)cc2)CC1,-3.3,-0.1,-15.4,18.6,95.1*,-11.9
CN(C)CCNC(=O)c1c(CSc2ccc(Cl)cc2)noc1C(=O)NCc1ccccc1,3.8,-5.1,/,6.0,/,-1.2
CCn1c(/C=C/Nc2ccccc2)[n+](CC)c2ccc(Cl)cc21,-7.9,-11.0,8.2,6.7,91.5*,0.6
CC(C)c1[nH]nc2c1C(c1cccs1)C(C#N)=C(N)O2 (configuration not stated),-12.1,-0.4,14.6,32.4,59.5*,-17.9
CCn1c(C)c(C)c2cc(C(=O)N3CCc4ccccc4C3)ccc21,5.0,-4.2,-2.1,8.7,/,-8.6
O=C(COC(=O)CCc1nc2ccccc2c(=O)[nH]1)NC(=O)NC1CCCC1,-10.6,8.1,25.6,-1.5,52.8*,-3.5
CCOC(=O)COc1c(Br)cc(/C=C2\SC(=O)N(CC(=O)N3CCCC3)C2=O)cc1OC,8.5,-11.3,3.5,7.5,2.1,-10.7
CCOc1ccc(OCCOCCOc2c(Cl)cccc2Cl)cc1,7.1,-0.3,/,9.2,59.8*,3.3
O=C(O)C1C2C=CC(C2)C1C(=O)NCc1ccc2c(c1)OCO2 (configuration not stated),-19.0,-7.4,8.6,17.6,-5.0,0.3
CCCC(=O)Nc1ccc2oc(-c3ccncc3)nc2c1,-10.8,0.6,-10.3,17.1,-2.3,-2.2
CCc1cc[n+](C2=C([O-])c3ccccc3C(=O)/C2=N\S(=O)(=O)c2cccs2)cc1,-0.1,-7.1,21.6,7.0,99.2*,0.5
O=c1c2ccc([N+](=O)[O-])cc2ncn1CCOc1ccccc1,65.9*,44.5,-3.4,-0.3,36.2,-17.0
CC(C)(C)C1CCc2sc(C(=O)NNC(=O)CCl)cc2C1 (configuration not stated),67.2*,2.9,-41.3,/,38.8,-41.3
Cc1cc(C(=O)NCC23CC4CC(CC(C4)C2)C3)c(C)o1,61.1*,4.7,1.3,25.9,-1.9,14.5
COc1ccc(C2=NN(C(=O)c3ccccc3)C(c3ccc(OC)c(OC)c3)C2)cc1OC (configuration not stated),-1.7,-1.6,4.8,20.0,/,15.7
COc1ccc(NC(=O)COC(=O)C2CCN(S(=O)(=O)c3cccs3)CC2)cc1OC,/,/,/,7.8,/,/
COc1ccc(C)cc1S(=O)(=O)N(CC(=O)Nc1ccc2c(c1)OCCO2)Cc1ccccc1,24.8,7.7,17.3,-13.6,73.8*,7.7

# High-throughput results (PubChem)
